Source: ChEMBL document CHEMBL2384933, “Vitexin inhibits inflammatory pain in mice by targeting TRPV1, oxidative stress, and cytokines” (J Nat Prod, 2013)
Activity calls are given as the source filed them.

How the values were obtained:
Mus musculus [1] = experiment: Antinociceptive activity in Swiss mouse assessed as inhibition of complete Freund's adjuvant-induced mechanical hyperalgesia at 10 mg/kg, ip administered 24 hrs after complete Freund's adjuvant-challenge for seven days by electronic pressure-meter test; format: functional, organism-based; set-up: dose 10 mg/kg
Procedure, shortened: (§1)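 Treatment at 10 mg/kg ip given daily, starting 24 h after intraplantar CFA (10 μL/paw), for seven days. Electronic pressure-meter (Δ threshold, g) and hot plate (55 °C, 30 s cutoff) read every 24 h over days 1–8. Six mice per group.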

Mus musculus [2] = experiment: Antinociceptive activity in Swiss mouse assessed as inhibition of carrageenan-induced thermal hyperalgesia at 1 mg/kg, ip administered 30 mins prior to carrageenan-challenge measured after 1 to 5 hrs by hot plate test; format: functional, organism-based; set-up: dose 1 mg/kg
Procedure, shortened: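 Doses of 1–10 mg/kg given ip 30 min before intraplantar carrageenan (300 μg/paw). Hot plate held at 55 °C; latency to jump or lick paws recorded at 1, 3 and 5 h, with a 30 s cutoff. Two baseline latencies taken at least 10 min apart. Six mice per group.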

Mus musculus [3] = experiment: Antiinflammatory activity in Swiss mouse assessed as increase in carrageenan-induced IL-10 production 10 mg/kg, ip administered 30 mins prior to carrageenan-challenge measured after 3 hrs by ELISA; format: functional, organism-based; set-up: dose 10 mg/kg
Procedure, shortened: (§2)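 Compound given ip in saline 30 min before intraplantar carrageenan (300 μg/paw). Paw skin taken 3 h later and homogenized in 500 μL buffer with protease inhibitors. TNF-α, IL-1β, IL-6, IL-33 and IL-10 measured by ELISA, reported as pg/100 mg tissue. Saline-injected paws served as controls. Six mice per group; representative of two experiments.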

Mus musculus [4] = experiment: Antioxidant activity in Swiss mouse assessed as prevention of carrageenan-induced decrease in GSH levels at 10 mg/kg, ip administered 30 mins prior to carrageenan-challenge measured after 3 hrs by UV-vis spectrophotometric analysis; format: functional, organism-based; set-up: dose 10 mg/kg
Procedure, shortened: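 Given at 10 mg/kg ip 30 min before intraplantar carrageenan (300 μg/paw); plantar skin taken at 3 h, four paws pooled per sample. Tissue homogenized in 0.02 M EDTA with TCA and centrifuged. Supernatant reacted with DTNB in Tris 0.4 M pH 8.9; absorbance read at 412 nm after 5 min. Reported as nmol GSH/mg tissue. Three pools per experiment.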

Mus musculus [5] = experiment: Antinociceptive activity in Swiss mouse assessed as decrease in complete Freund's adjuvant-induced time spent for licking paw at 10 mg/kg, ip administered 30 mins prior to complete Freund's adjuvant-challenge measured after 30 mins; format: functional, organism-based; set-up: dose 10 mg/kg
Procedure, shortened: (§3)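 Dosed ip 30 min before intraplantar CFA (10 μL/paw). Flinches and licking time of the injected paw counted over 0–30 min and expressed as totals for 30 min. Six mice per group; representative of two experiments.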

Mus musculus [6] = experiment: Antinociceptive activity in Swiss mouse assessed as inhibition of complete Freund's adjuvant-induced paw flinching at 10 mg/kg, ip administered 30 mins prior to complete Freund's adjuvant-challenge measured after 30 mins; format: functional, organism-based; set-up: dose 10 mg/kg; procedure, shortened: as §3
Mus musculus [7] = experiment: Antinociceptive activity in Swiss mouse assessed as decrease in capsaicin-induced time spent for licking paw at 10 mg/kg, ip administered 30 mins prior to capsaicin-challenge measured after 5 mins; format: functional, organism-based; set-up: dose 10 mg/kg
Procedure, shortened: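 Pretreatment ip 30 min before intraplantar capsaicin (1.6 μg/paw), given after an adaptation period. Mice observed individually for 5 min afterwards. Total flinches and time spent licking the injected paw were scored. Six mice per group; representative of two experiments; one-way ANOVA with Tukey's test.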

Mus musculus [8] = experiment: Antinociceptive activity in Swiss mouse assessed as inhibition of acetic acid-induced writhing response at 1 to 3 mg/kg, ip administered 30 mins prior to acetic acid-challenge measured for 20 mins; format: functional, organism-based
Procedure, shortened: (§4)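 Doses of 0.3–10 mg/kg given ip in saline 30 min before ip acetic acid (0.8% v/v in saline, 10 mL/kg). Cumulative abdominal writhing counted over 20 min and presented in 2-min intervals. Six mice per group; representative of two experiments.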

Mus musculus [9] = experiment: Antiinflammatory activity in Swiss mouse assessed as inhibition of carrageenan-induced IL-1beta production 10 mg/kg, ip administered 30 mins prior to carrageenan-challenge measured after 3 hrs by ELISA; format: functional, organism-based; set-up: dose 10 mg/kg; conditions: at 10 mg/kg; procedure, shortened: as §2
Mus musculus [10] = experiment: Antiinflammatory activity in Swiss mouse assessed as inhibition of carrageenan-induced TNFalpha production 10 mg/kg, ip administered 30 mins prior to carrageenan-challenge measured after 3 hrs by ELISA; format: functional, organism-based; set-up: dose 10 mg/kg; conditions: at 10 mg/kg; procedure, shortened: as §2
Mus musculus [11] = experiment: Neurotoxicity in Swiss mouse assessed as change in motor response at 10 mg/kg, ip after 5.5 hrs by rotarod test (reference value: 180 seconds); format: toxicity, organism-based; set-up: dose 10 mg/kg, route intraperitoneal; conditions: in vivo
Procedure, shortened: (§5)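 Rota-rod with a 2.5 cm bar at 22 rpm. Mice pre-selected 24 h earlier by staying on the bar for two consecutive 180 s periods. Given 10 mg/kg ip (vehicle 2% DMSO in saline) and tested at 1.5, 3.5 and 5.5 h, with a 180 s cutoff. n = 6.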

Mus musculus [12] = experiment: Antinociceptive activity in Swiss mouse assessed as inhibition of capsaicin-induced mechanical hyperalgesia at 10 mg/kg, ip administered 30 mins prior to capsaicin-challenge measured after 1 to 5 hrs by electronic pressure-meter test; format: functional, organism-based; set-up: dose 10 mg/kg
Procedure, shortened: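 Dosed at 10 mg/kg ip 30 min before intraplantar capsaicin (1.6 μg/paw). Mechanical hyperalgesia measured by electronic pressure-meter as Δ withdrawal threshold (g), average of three readings. Thermal hyperalgesia measured as hot-plate latency at 55 °C with a 30 s cutoff. Both read at 1, 3 and 5 h. Six mice per group.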

Mus musculus [13] = experiment: Antinociceptive activity in Swiss mouse assessed as inhibition of acetic acid-induced writhing response at 10 mg/kg, ip administered 30 mins prior to acetic acid-challenge measured for 20 mins; format: functional, organism-based; set-up: dose 10 mg/kg; procedure, shortened: as §4
Mus musculus [14] = experiment: Antinociceptive activity in Swiss mouse assessed as inhibition of complete Freund's adjuvant-induced thermal hyperalgesia at 10 mg/kg, ip administered 24 hrs after complete Freund's adjuvant-challenge for seven days by hot plate test; format: functional, organism-based; set-up: dose 10 mg/kg; procedure, shortened: as §1
Mus musculus [15] = experiment: Antinociceptive activity in Swiss mouse assessed as inhibition of carrageenan-induced mechanical hyperalgesia at 10 mg/kg, ip administered 30 mins prior to carrageenan-challenge measured after 1 to 5 hrs by electronic pressure-meter test; format: functional, organism-based; set-up: dose 10 mg/kg
Procedure, shortened: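 Doses of 1–10 mg/kg given ip 30 min before intraplantar carrageenan (300 μg/paw). Electronic pressure-meter applied to mice on a wire grid floor; paw withdrawal with flinching was the end point, and each value is the average of three readings. Result reported as Δ withdrawal threshold (g) from baseline at 1, 3 and 5 h. Six mice per group; two-way ANOVA.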

Mus musculus [16] = experiment: Neurotoxicity in Swiss mouse assessed as change in motor response at 10 mg/kg, ip after 1.5 hrs by rotarod test (reference value: 180 seconds); format: toxicity, organism-based; set-up: dose 10 mg/kg, route intraperitoneal; conditions: in vivo; procedure, shortened: as §5
Mus musculus [17] = experiment: Antiinflammatory activity in Swiss mouse assessed as inhibition of carrageenan-induced IL-6 production 10 mg/kg, ip administered 30 mins prior to carrageenan-challenge measured after 3 hrs by ELISA; format: functional, organism-based; set-up: dose 10 mg/kg; conditions: at 10 mg/kg; procedure, shortened: as §2
Mus musculus [18] = experiment: Antinociceptive activity in Swiss mouse assessed as inhibition of phenyl-p-benzoquinone-induced writhing response at 10 mg/kg, ip administered 30 mins prior to phenyl-p-benzoquinone-challenge measured for 20 mins; format: functional, organism-based; set-up: dose 10 mg/kg
Procedure, shortened: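 Pretreatment ip 30 min before ip phenyl-p-benzoquinone (1890 μg/kg in 2% DMSO/saline). Cumulative writhing score counted over 20 min. Six mice per group; representative of two experiments.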

Question: What does the source list for `O=c1cc(-c2ccc(O)cc2)oc2c([C@@H]3O[C@H](CO)[C@@H](O)[C@H](O)[C@H]3O)c(O)cc(O)c12` [VITEXIN]?
Answer: inhibition (Mus musculus [1]): Active; inhibition (Mus musculus [2]): inactive; Activity (Mus musculus [3]): Active; Activity (Mus musculus [4]): Active; inhibition (Mus musculus [5]): Active; inhibition (Mus musculus [6]): Active; inhibition (Mus musculus [7]): Active; inhibition (Mus musculus [8]): Active; inhibition (Mus musculus [9]): Active; inhibition (Mus musculus [10]): Active; Time (Mus musculus [11]): 180 s; inhibition (Mus musculus [12]): Active; inhibition (Mus musculus [13]): Active; inhibition (Mus musculus [14]): Active; inhibition (Mus musculus [15]): Active; Time (Mus musculus [16]): 180 s; inhibition (Mus musculus [17]): Active; inhibition (Mus musculus [18]): Active
